For one data set, the system named is MT4. The data set is described as follows: Evaluated for 50% antiviral effective concentration based on inhibition of HIV-1 (HTLV-IIIB) induced cytopathogenicity in MT-4 cells. It is filed as functional, cell-based. The note with it: Homo sapiens. The gist of the method:
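MT-4 cells were infected with HIV-1 HTLV-IIIB at MOI 0.02 and cultured with a range of compound concentrations for 4 days. Viable cells were counted by MTT.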
For orientation: Protection from cytopathic effect is a common read-out in antiviral testing.

Data set [1] is described as follows: Evaluated for 50% cytotoxic concentration based on reduction of viability of mock-infected cells. It is filed as cell-based. The note with it: human, MT4 cells (mock-infected). The method, boiled down:
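Mock-infected MT-4 cells were cultured with a range of compound concentrations for 4 days, and viability was read by MTT.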

In data set [2] the target is Human immunodeficiency virus type 1 reverse transcriptase (Human immunodeficiency virus 1, UniProt Q72547). As to the kind of experiment: Inhibition of purified HIV-1 reverse transcriptase. The gist of the method: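 Recombinant dimeric RT expressed in E. coli (HIV-1 p66/p51, HIV-2 p68/p55), 0.08 μg per reaction; identical conditions for both enzymes. Buffer: 50 mM Tris-HCl pH 8.0, 150 mM KCl, 5 mM MgCl2, 0.5 mM EGTA, 5 mM DTT, 0.3 mM glutathione. Template-primer poly(rA)·oligo(dT)12-18 with 20 μM TTP plus [3H]TTP. Compound in DMSO or water. Incubated 1 h at 37 °C, stopped with EGTA. Incorporation read on DE-81 filters by scintillation.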

The structures appear in SMILES notation.

In turn, `O=C(Nc1cc(S(=O)(=O)O)cc2cc(S(=O)(=O)O)cc(O)c12)c1ccccc1` registered an EC50 with MT4 of 358 µM. Also, the CC50 in data set [1] is > 500 µM. This compound had an IC50 in data set [2] of 464 µM.
In the same order, the values of `CC(=O)Nc1cc(S(=O)(=O)O)cc2cc(S(=O)(=O)O)cc(OC(C)=O)c12` are > 500 µM, > 500 µM and > 1000 µM.
`O=S(=O)(O)c1ccc(-c2ccc(S(=O)(=O)Nc3cc(S(=O)(=O)O)cc4cc(S(=O)(=O)O)cc(S(=O)(=O)O)c34)cc2)cc1`: the EC50 in the data set with MT4 was > 100 µM. In data set [1], the CC50 was > 100 µM. Also, the IC50 in data set [2] was > 1000 µM.
Compound `CCCCCCCCCCCCCCCC(=O)Nc1cc(S(=O)(=O)O)cc2cc(S(=O)(=O)O)cc(O)c12` yielded an EC50 in the data set on MT4 of 37 µM. Further, the midpoint of cytotoxicity in data set [1], the CC50, lay at 250 µM.
On to `Nc1cc(S(=O)(=O)O)c2ccccc2c1N`, for which the EC50 with MT4 is > 189 µM. Also, the CC50 in data set [1] amounted to 189 µM. The compound also displayed an IC50 in data set [2] of 50 µM.
On to `Cc1ccc(C(=O)Nc2ccc(S(=O)(=O)O)c3cc(S(=O)(=O)O)cc(S(=O)(=O)O)c23)cc1NC(=O)c1cccc(NC(=O)Nc2cccc(C(=O)Nc3cc(C(=O)Nc4ccc(S(=O)(=O)O)c5cc(S(=O)(=O)O)cc(S(=O)(=O)O)c45)ccc3C)c2)c1` [SURAMIN], for which, in the data set on MT4, the EC50 worked out at 8.2 µM. The same compound displayed a cytotoxic concentration (CC50) in data set [1] of 250 µM.
In the same order, the values of `Nc1ccc2c(S(=O)(=O)O)cc(S(=O)(=O)O)c(N)c2c1O` are > 7.7 µM and 7.7 µM.
On to `CC(=O)Nc1cc(S(=O)(=O)O)cc2cc(S(=O)(=O)O)cc(O)c12`, for which, in the data set on MT4, the EC50 was 53 µM. In data set [1], this compound gave a CC50 of 402 µM. In data set [2], this compound returned an IC50 of 243 µM.
Take `CCCCCCCCCCCCCCCC(=O)Oc1cc(S(=O)(=O)O)cc2cc(S(=O)(=O)O)cc(OC(=O)CCCCCCCCCCCCCCC)c12`: the EC50 with MT4 is > 15 µM. The midpoint of cytotoxicity in data set [1], the CC50, lay at 15 µM.
In the case of `Nc1ccc2cc(S(=O)(=O)O)cc(S(=O)(=O)O)c2c1`, in the data set with MT4, the EC50 is > 500 µM. Moreover, the CC50 in data set [1] is > 500 µM. The IC50 in data set [2] is > 1000 µM.
`O=C(O)CCCC(=O)Nc1cc(S(=O)(=O)O)cc2cc(S(=O)(=O)O)cc(O)c12`: in the data set with MT4, the EC50 is > 500 µM. In addition, in data set [1], the CC50 was > 500 µM. Moreover, the IC50 in data set [2] is > 1000 µM.
With `CCCCCCCCCCCCCCCC(=O)Nc1cc(S(=O)(=O)O)cc2cc(S(=O)(=O)O)cc(S(=O)(=O)O)c12`, the EC50 in the data set on MT4 was > 42 µM. Further, in data set [1], half-maximal cytotoxicity (CC50) was put at 42 µM. The compound further registered an IC50 in data set [2] of 55 µM.
`O=C(O)c1cc(NS(=O)(=O)c2ccc(-c3ccc(S(=O)(=O)Nc4cc(C(=O)O)c(O)c(S(=O)(=O)O)c4)cc3)cc2)cc(S(=O)(=O)O)c1O` came in with an EC50 in the data set with MT4 of 52.5 µM. It took 247 µM to reach half-maximal cytotoxicity in data set [1] (CC50). This compound registered an IC50 in data set [2] of 427 µM.
The like results for `Nc1cc(S(=O)(=O)O)cc2cc(S(=O)(=O)O)cc(O)c12` were, in that order, > 529 µM, 529 µM and > 1000 µM.
The like results for `CC(=O)Oc1cc(S(=O)(=O)O)cc2cc(S(=O)(=O)O)cc(OC(C)=O)c12` were, in that order, > 461 µM, 461 µM and > 1000 µM.
The like results for `CC(=O)Nc1cc(S(=O)(=O)O)cc2cc(S(=O)(=O)O)cc(S(=O)(=O)O)c12` were, in that order, > 100 µM, > 100 µM and > 1000 µM.
Consider `CC(=O)Oc1cc(S(=O)(=O)O)cc2cc(S(=O)(=O)O)c(N=Nc3ccccc3)c(OC(C)=O)c12`, for which, in the data set with MT4, the EC50 was > 500 µM. Further, the CC50 in data set [1] is > 500 µM. Besides, the IC50 in data set [2] is > 1000 µM.
The compound `O=S(=O)(O)c1cc(S(=O)(=O)O)c2cc(NS(=O)(=O)c3ccc(-c4ccc(S(=O)(=O)Nc5ccc6cc(S(=O)(=O)O)cc(S(=O)(=O)O)c6c5)cc4)cc3)ccc2c1` displayed an EC50 in the data set with MT4 of 29.5 µM. In data set [1], the CC50 was > 500 µM. In data set [2], this compound had an IC50 of 125 µM.
In the same order, the values of `O=C(O)CCCCCCCCC(=O)Nc1cc(S(=O)(=O)O)cc2cc(S(=O)(=O)O)cc(O)c12` are 134 µM, > 500 µM and 135 µM.
Regarding `O=C(CCCCCCCCC(=O)Nc1cc(S(=O)(=O)O)cc2cc(S(=O)(=O)O)cc(O)c12)Nc1cc(S(=O)(=O)O)cc2cc(S(=O)(=O)O)cc(O)c12`, the EC50 with MT4 was determined as 9.7 µM. Also, the CC50 in data set [1] worked out at 288 µM. In data set [2], half-maximal inhibition (IC50) was put at 52 µM.
The like results for `Nc1cc(S(=O)(=O)O)cc2cc(S(=O)(=O)O)cc(S(=O)(=O)O)c12` were, in that order, > 100 µM, > 100 µM and > 1000 µM.
Take `O=S(=O)(O)c1cc(NS(=O)(=O)c2ccc(-c3ccc(S(=O)(=O)Nc4cc(S(=O)(=O)O)cc5cc(S(=O)(=O)O)cc(S(=O)(=O)O)c45)cc3)cc2)c2c(S(=O)(=O)O)cc(S(=O)(=O)O)cc2c1`: in the data set on MT4, a half-maximal response (EC50) required 36 µM. In data set [1], the CC50 is > 100 µM. In addition, the IC50 in data set [2] was > 849 µM.
The like results for `O=C(CCCCCCCCCCC(=O)Nc1cc(S(=O)(=O)O)cc2cc(S(=O)(=O)O)cc(S(=O)(=O)O)c12)Nc1cc(S(=O)(=O)O)cc2cc(S(=O)(=O)O)cc(S(=O)(=O)O)c12` were, in that order, > 51 µM, > 100 µM and 136 µM.
Turning to `COc1cc(S(=O)(=O)O)cc2cc(S(=O)(=O)[O-])cc([N+](C)(C)C)c12`, the EC50 in the data set on MT4 was > 500 µM. Moreover, the CC50 in data set [1] was > 500 µM. Also, the IC50 in data set [2] was > 1000 µM.
`COc1cc(S(=O)(=O)O)cc2cc(S(=O)(=O)O)cc(N(C)C)c12`: in the data set on MT4, the EC50 is > 500 µM. The cytotoxic concentration (CC50) in data set [1] is > 500 µM. In data set [2], the IC50 is > 1000 µM.
On to `Nc1c(S(=O)(=O)O)cc2cc(S(=O)(=O)O)cc(O)c2c1O`, for which, in the data set with MT4, the EC50 was > 12 µM. The compound also gave a CC50 in data set [1] of 12 µM. Half-maximal inhibition in data set [2] (IC50) was put at 162 µM.
For `O=S(=O)(O)c1cc(O)c2c(O)cc(S(=O)(=O)O)cc2c1` [CHROMOTROPATE], in the data set with MT4, the EC50 was > 1180 µM. In data set [1], the CC50 was 1180 µM.

As usually defined, the EC50 is the concentration at which the effect is half-maximal. Low values mean an effect from little substance, high ones a need for much substance. As usually defined, the CC50 is the concentration giving 50% cytotoxicity. A lower CC50 goes with greater toxicity to the cells. Broadly, the IC50 is the concentration at which inhibition is half-maximal. The low end stands for inhibition by little substance, the high end for a need for much substance.
